Our source for the Ratio IC50 and Retention_time values is ChEMBL document CHEMBL3351726 (J Med Chem, 2014).

Residues, ends and D or L forms follow the SMILES beside them.

In one data set the test system is HEK293. The data set is described as follows: Selectivity ratio of IC50 for rat Nav1.2 expressed in HEK-293 cells to IC50 for human Nav1.7 expressed in HEK-293 cells. The format is cell-based.
The nature of data set [1]: Retention time of the compound measured over 15 mins at flow rate of 1 mL/min by HPLC.
The nature of data set [2]: Retention time of the compound measured over 30 mins at flow rate of 1 mL/min by HPLC. As to conditions: 0.5 h. The data set is classed as physicochemical. In short, it runs like this:
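Reversed-phase analytical HPLC or LC−MS on a SymmetryShield RP18 column (5 μm, 4.6 × 150 mm). Gradient 10−60% B over 30 min at 1 mL/min; A = 0.1% TFA in water, B = 0.1% TFA in acetonitrile.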

For the compound `[H][C@]12CSSC[C@@H](C(=O)N[C@@H](CCCCN)C(=O)N[C@@H](CCCCN)C(=O)N[C@H](C(=O)N[C@@H](CC(C)C)C(=O)N[C@@H](Cc3c[nH]c4ccccc34)C(=O)O)[C@@H](C)CC)NC(=O)[C@H](Cc3c[nH]c4ccccc34)NC(=O)[C@H](CC(C)C)NC(=O)[C@H](CCCNC(=N)N)NC(=O)[C@]3([H])CSSC[C@]([H])(NC(=O)[C@]([H])([C@@H](C)O)NC(=O)[C@H](Cc4c[nH]c5ccccc45)NC(=O)[C@H](CCSC)NC(=O)[C@H](Cc4c[nH]c5ccccc45)NC(=O)[C@H](CCCCN)NC(=O)[C@H](CCC(N)=O)NC(=O)[C@@H](NC(=O)[C@@H](N)Cc4ccc(O)cc4)CSSC[C@]([H])(NC1=O)C(=O)N[C@@H](CCC(=O)O)C(=O)NCC(=O)N[C@@H](CC(C)C)C(=O)N[C@@H](C(C)C)C(=O)N3)C(=O)N[C@@H](CC(=O)O)C(=O)N[C@@H](CO)C(=O)N[C@@H](C)C(=O)N[C@@H](CCCNC(=N)N)C(=O)N[C@@H](CCCCN)C(=O)N2` (HELM PEPTIDE1{Y.C.Q.K.W.M.W.T.C.D.S.A.R.K.C.C.E.G.L.V.C.R.L.W.C.K.K.I.L.W}$PEPTIDE1,PEPTIDE1,2:R3-16:R3|PEPTIDE1,PEPTIDE1,9:R3-21:R3|PEPTIDE1,PEPTIDE1,15:R3-25:R3$$$V2.0), the Ratio IC50 in the data set with HEK293 was 20. Also, the Retention_time in data set [1] came to 9.54 min; in data set [2], 15.95 min.

In the case of `[H][C@]12CSSC[C@@H](C(=O)N[C@@H](CCCCN)C(=O)N[C@@H](CCCCN)C(=O)N[C@@H](CCCCN)C(=O)N[C@H](C(=O)N[C@@H](CC(C)C)C(=O)N[C@@H](Cc3c[nH]c4ccccc34)C(=O)O)[C@@H](C)CC)NC(=O)[C@H](Cc3c[nH]c4ccccc34)NC(=O)[C@H](CC(C)C)NC(=O)[C@H](CCCNC(=N)N)NC(=O)[C@]3([H])CSSC[C@]([H])(NC(=O)[C@]([H])([C@@H](C)O)NC(=O)[C@H](Cc4c[nH]c5ccccc45)NC(=O)[C@H](CCSC)NC(=O)[C@H](Cc4c[nH]c5ccccc45)NC(=O)[C@H](CCCCN)NC(=O)[C@H](CCC(N)=O)NC(=O)[C@@H](NC(=O)[C@@H](N)Cc4ccc(O)cc4)CSSC[C@]([H])(NC1=O)C(=O)N[C@@H](CCC(=O)O)C(=O)NCC(=O)N[C@@H](CC(C)C)C(=O)N[C@@H](C(C)C)C(=O)N3)C(=O)N[C@@H](CC(=O)O)C(=O)N[C@@H](CO)C(=O)N[C@@H](C)C(=O)N[C@@H](CCCNC(=N)N)C(=O)N[C@@H](CCCCN)C(=O)N2` (HELM PEPTIDE1{Y.C.Q.K.W.M.W.T.C.D.S.A.R.K.C.C.E.G.L.V.C.R.L.W.C.K.K.K.I.L.W}$PEPTIDE1,PEPTIDE1,2:R3-16:R3|PEPTIDE1,PEPTIDE1,9:R3-21:R3|PEPTIDE1,PEPTIDE1,15:R3-25:R3$$$V2.0), the Ratio IC50 in the data set with HEK293 was 33. The Retention_time turned out to be 9.05 min in data set [1] and 15.88 min in data set [2].

For the compound `[H][C@]12CSSC[C@@H](C(=O)N[C@@H](CCCCN)C(=O)N[C@@H](CCCCN)C(=O)N[C@@H](CCCCN)C(=O)N[C@@H](CC(C)C)C(=O)N[C@@H](Cc3c[nH]c4ccccc34)C(=O)O)NC(=O)[C@H](Cc3c[nH]c4ccccc34)NC(=O)[C@H](CC(C)C)NC(=O)[C@H](CCCNC(=N)N)NC(=O)[C@]3([H])CSSC[C@]([H])(NC(=O)[C@]([H])([C@@H](C)O)NC(=O)[C@H](Cc4c[nH]c5ccccc45)NC(=O)[C@H](CCSC)NC(=O)[C@H](Cc4c[nH]c5ccccc45)NC(=O)[C@H](CCCCN)NC(=O)[C@H](CCC(N)=O)NC(=O)[C@@H](NC(=O)[C@@H](N)Cc4ccc(O)cc4)CSSC[C@]([H])(NC1=O)C(=O)N[C@@H](CCC(=O)O)C(=O)NCC(=O)N[C@@H](CC(C)C)C(=O)N[C@@H](C(C)C)C(=O)N3)C(=O)N[C@@H](CC(=O)O)C(=O)N[C@@H](CO)C(=O)N[C@@H](C)C(=O)N[C@@H](CCCNC(=N)N)C(=O)N[C@@H](CCCCN)C(=O)N2` (HELM PEPTIDE1{Y.C.Q.K.W.M.W.T.C.D.S.A.R.K.C.C.E.G.L.V.C.R.L.W.C.K.K.K.L.W}$PEPTIDE1,PEPTIDE1,2:R3-16:R3|PEPTIDE1,PEPTIDE1,9:R3-21:R3|PEPTIDE1,PEPTIDE1,15:R3-25:R3$$$V2.0), the Ratio IC50 with HEK293 came out at 24. Further, the Retention_time is reported as 9.86 min in data set [1] and 16.59 min in data set [2].

For the compound `CC[C@H](C)[C@H](NC(=O)[C@](C)(CC(C)C)NC(=O)[C@H](CCCCN)NC(=O)[C@H](CCCCN)NC(=O)[C@H](CCCCN)NC(=O)[C@@H]1CSSC[C@@H]2NC(=O)[C@H](CCCCN)NC(=O)[C@H](CCCNC(=N)N)NC(=O)[C@H](C)NC(=O)[C@H](CO)NC(=O)[C@H](CC(=O)O)NC(=O)[C@@H]3CSSC[C@H](NC(=O)[C@H](C(C)C)NC(=O)[C@H](CC(C)C)NC(=O)CNC(=O)[C@H](CCC(=O)O)NC(=O)[C@H](CSSC[C@H](NC(=O)[C@@H](N)Cc4ccc(O)cc4)C(=O)N[C@@H](CCC(N)=O)C(=O)N[C@@H](CCCCN)C(=O)N[C@@H](Cc4c[nH]c5ccccc45)C(=O)N[C@@H](CCSC)C(=O)N[C@@H](Cc4c[nH]c5ccccc45)C(=O)N[C@@H]([C@@H](C)O)C(=O)N3)NC2=O)C(=O)N[C@@H](CCCNC(=N)N)C(=O)N[C@@H](CC(C)C)C(=O)N[C@@H](Cc2c[nH]c3ccccc23)C(=O)N1)C(=O)O` (HELM PEPTIDE1{Y.C.Q.K.W.M.W.T.C.D.S.A.R.K.C.C.E.G.L.V.C.R.L.W.C.K.K.K.[CC(C)C[C@](C)(N[*:1])C(=O)[*:2]].I}$PEPTIDE1,PEPTIDE1,2:R3-16:R3|PEPTIDE1,PEPTIDE1,9:R3-21:R3|PEPTIDE1,PEPTIDE1,15:R3-25:R3$$$V2.0), in the data set with HEK293, the Ratio IC50 was 34.2. The figures for the Retention_time in data set [1] and in data set [2] were 9.03 min and 14.87 min, respectively.

Regarding `[H][C@]12CSSC[C@@H](C(=O)N[C@@H](CCCCN)C(=O)N[C@@H](CCCCN)C(=O)N[C@@H](CCCCN)C(=O)N[C@@](C)(CC(C)C)C(=O)N[C@@H](Cc3c[nH]c4ccccc34)C(=O)O)NC(=O)[C@H](Cc3c[nH]c4ccccc34)NC(=O)[C@H](CC(C)C)NC(=O)[C@H](CCCNC(=N)N)NC(=O)[C@]3([H])CSSC[C@]([H])(NC(=O)[C@]([H])([C@@H](C)O)NC(=O)[C@H](Cc4c[nH]c5ccccc45)NC(=O)[C@H](CCSC)NC(=O)[C@H](Cc4c[nH]c5ccccc45)NC(=O)[C@H](CCCCN)NC(=O)[C@H](CCC(N)=O)NC(=O)[C@@H](NC(=O)[C@@H](N)Cc4ccc(O)cc4)CSSC[C@]([H])(NC1=O)C(=O)N[C@@H](CCC(=O)O)C(=O)NCC(=O)N[C@@H](CC(C)C)C(=O)N[C@@H](C(C)C)C(=O)N3)C(=O)N[C@@H](CC(=O)O)C(=O)N[C@@H](CO)C(=O)N[C@@H](C)C(=O)N[C@@H](CCCNC(=N)N)C(=O)N[C@@H](CCCCN)C(=O)N2` (HELM PEPTIDE1{Y.C.Q.K.W.M.W.T.C.D.S.A.R.K.C.C.E.G.L.V.C.R.L.W.C.K.K.K.[CC(C)C[C@](C)(N[*:1])C(=O)[*:2]].W}$PEPTIDE1,PEPTIDE1,2:R3-16:R3|PEPTIDE1,PEPTIDE1,9:R3-21:R3|PEPTIDE1,PEPTIDE1,15:R3-25:R3$$$V2.0), in the data set with HEK293, the Ratio IC50 came out at 3.5. Besides, the results for the Retention_time in data set [1] and in data set [2] were 9.28 min and 15.29 min, respectively.

Consider `[H][C@]12CSSC[C@@H](C(=O)N[C@@H](CCCCN)C(=O)N[C@@H](CCCCN)C(=O)N[C@@H](CCCCN)C(=O)N(C)[C@@H](CC(C)C)C(=O)N[C@H](C(=O)O)[C@@H](C)CC)NC(=O)[C@H](Cc3c[nH]c4ccccc34)NC(=O)[C@H](CC(C)C)NC(=O)[C@H](CCCNC(=N)N)NC(=O)[C@]3([H])CSSC[C@]([H])(NC(=O)[C@]([H])([C@@H](C)O)NC(=O)[C@H](Cc4c[nH]c5ccccc45)NC(=O)[C@H](CCSC)NC(=O)[C@H](Cc4c[nH]c5ccccc45)NC(=O)[C@H](CCCCN)NC(=O)[C@H](CCC(N)=O)NC(=O)[C@@H](NC(=O)[C@@H](N)Cc4ccc(O)cc4)CSSC[C@]([H])(NC1=O)C(=O)N[C@@H](CCC(=O)O)C(=O)NCC(=O)N[C@@H](CC(C)C)C(=O)N[C@@H](C(C)C)C(=O)N3)C(=O)N[C@@H](CC(=O)O)C(=O)N[C@@H](CO)C(=O)N[C@@H](C)C(=O)N[C@@H](CCCNC(=N)N)C(=O)N[C@@H](CCCCN)C(=O)N2` (HELM PEPTIDE1{Y.C.Q.K.W.M.W.T.C.D.S.A.R.K.C.C.E.G.L.V.C.R.L.W.C.K.K.K.[meL].I}$PEPTIDE1,PEPTIDE1,2:R3-16:R3|PEPTIDE1,PEPTIDE1,9:R3-21:R3|PEPTIDE1,PEPTIDE1,15:R3-25:R3$$$V2.0), for which, in the data set on HEK293, the Ratio IC50 was determined as 2.8. The Retention_time in data set [1] was 8.79 min; in data set [2], 14.4 min.

`CSCC[C@@H]1NC(=O)[C@H](Cc2c[nH]c3ccccc23)NC(=O)[C@H](CCCCN)NC(=O)[C@H](CCC(N)=O)NC(=O)[C@@H](NC(=O)[C@@H](N)Cc2ccc(O)cc2)CSSC[C@@H]2NC(=O)[C@@H]3CSSC[C@@H](C(=O)N[C@@H](CCCCN)C(=O)N[C@@H](CCCCN)C(=O)N[C@@H](CCCCN)C(=O)N(C)[C@@H](CC(C)C)C(=O)N[C@@H](Cc4c[nH]c5ccccc45)C(=O)O)NC(=O)[C@H](Cc4c[nH]c5ccccc45)NC(=O)[C@H](CC(C)C)NC(=O)[C@H](CCCNC(=N)N)NC(=O)[C@H](CSSC[C@H](NC(=O)[C@H]([C@@H](C)O)NC(=O)[C@H](Cc4c[nH]c5ccccc45)NC1=O)C(=O)N[C@@H](CC(=O)O)C(=O)N[C@@H](CO)C(=O)N[C@@H](C)C(=O)N[C@@H](CCCNC(=N)N)C(=O)N[C@@H](CCCCN)C(=O)N3)NC(=O)[C@H](C(C)C)NC(=O)[C@H](CC(C)C)NC(=O)CNC(=O)[C@H](CCC(=O)O)NC2=O` (HELM PEPTIDE1{Y.C.Q.K.W.M.W.T.C.D.S.A.R.K.C.C.E.G.L.V.C.R.L.W.C.K.K.K.[meL].W}$PEPTIDE1,PEPTIDE1,2:R3-16:R3|PEPTIDE1,PEPTIDE1,9:R3-21:R3|PEPTIDE1,PEPTIDE1,15:R3-25:R3$$$V2.0): the Ratio IC50 with HEK293 came out at 2.8. The figures for the Retention_time in data set [1] and in data set [2] were 9.04 min and 15.1 min, respectively.
